In PMC7335720 (Saudi Pharmaceutical Journal : SPJ, 2020):

Test: Pharmacokinetic study after single oral dose in rabbits
Assay type: in vivo
Conditions: male, rabbit, plasma, 2.58 mg/kg
Method in brief: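 Twelve healthy fasted male rabbits (≈1.5 kg), 12 h fast, two groups. Single oral dose suspended in CMC: 2.58 mg/kg parent drug, or 6.45 mg/kg conjugate (2.58 mg/kg drug-equivalent). Water after 1 h. Plasma deproteinised with acetonitrile and filtered, then HPLC-UV at 248 nm (acetonitrile:water 50:50, isocratic, 1 mL/min) against a 1–50 μg/mL standard curve. AUC by linear trapezoidal method.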

CC(C(=O)O)c1ccc(-c2ccccc2)c(F)c1 (stereo not shown) [Standard FLB, 2-(3-fluoro-4-phenylphenyl)propionic acid]
AUC(0-inf): 190 ± 4 µg·h/mL | Cmax: 37300 ng/mL | half-life: 4.6 ± 0.19 h | k el: 4.17e-05 s⁻¹
